≈ marks a conversion by molar mass, not a printed value. Calls of active or inactive are those of the source. The rule behind the calls is not given here.
Experiments:
Trichophyton rubrum [1] = assay: Antifungal activity against Trichophyton rubrum ATCC 10218 by CLSI method; format: functional, organism-based
In short: (§1)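 Growth scraped from 1- to 6-week-old potato dextrose slants and filtered through Miracloth. Diluted in 5% Alamar blue-RPMI 1640 (MOPS pH 7.0) to 2.7 × 10⁴ CFU/ml. Eleven twofold dilutions in duplicate. Fluorescence at 544 nm excitation/590 nm emission read before and after 35°C, 5 days. IC50 fitted from percent growth. MIC taken as no detectable growth; MFC from clear or blue wells plated on PD agar.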

Trichophyton rubrum [2] = assay: Antifungal activity against Trichophyton rubrum ATCC MYA-4438 by CLSI method; format: functional, organism-based; in short: as §1
[3] = system: Trichophyton mentagrophytes; assay: Antifungal activity against Trichophyton mentagrophytes ATCC 9533 by CLSI method; format: functional, organism-based; in short: as §1
[4] = system: Trichophyton mentagrophytes; assay: Antifungal activity against Trichophyton mentagrophytes ATCC MYA-4439 by CLSI method; format: functional, organism-based; in short: as §1
Cryptococcus neoformans [5] = assay: Antifungal activity against Cryptococcus neoformans ATCC 66031 after 72 hrs by CLSI method; format: functional, organism-based; conditions: ATCC 66031, 72 h
In short: (§2)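 SD broth replaced RPMI because growth in RPMI was poor; other CLSI conditions were kept. Inoculum was 1.5 × 10³ CFU/ml from colonies on SD agar, checked by plating. Twofold serial dilutions (11 concentrations) in 20% DMSO-saline were tested in duplicate. OD530 was read before and after incubation at 35°C for 72 h. Percent growth gave IC50; the MIC is the lowest concentration with no detectable growth.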

Candida tropicalis [6] = assay: Antifungal activity against Candida tropicalis ATCC 750 after 48 hrs by CLSI method; format: functional, organism-based; conditions: ATCC 750, 48 h
In short: (§3)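 Yeast suspensions made from 3-5 colonies off 24-72 h SD agar plates in saline. They were diluted by OD630 standard curve in RPMI 1640 (0.2% dextrose, 0.03% glutamine, 0.165 M MOPS, pH 7.0) to 1.5 × 10³ CFU/ml. Twofold dilutions (11 concentrations, 20% DMSO-saline) run in duplicate. OD530 read before and after 35°C, 48 h. Line values are top test concentrations; no-growth endpoints give MIC/MFC.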

Pichia kudriavzevii = assay: Antifungal activity against Candida krusei ATCC 6258 after 48 hrs by CLSI method; format: functional, organism-based; conditions: ATCC 6258, 48 h
In short: (§4)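 Candida inocula came from 24–72-h SD agar colonies suspended in saline. They were diluted by OD630 standard curve into RPMI 1640 (0.2% dextrose, 0.03% glutamine, 0.165 M MOPS, pH 7.0) to 1.5 × 10³ CFU/ml. Compounds were run as 11 twofold dilutions in 20% DMSO-saline, in duplicate, at 35°C for 48 h, with OD530 read before and after. Percent growth at the top concentration, IC50, MIC, and MFC (SD agar plating) were derived.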

Candida albicans [7] = assay: Antifungal activity against Fluconazole resistant Candida albicans clinical isolate 17 after 48 hrs by CLSI method; format: functional, organism-based
In short: (§5)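 CLSI broth microdilution. Colonies from 24–72 h SD agar suspended in saline and sized by OD630 standard curve. Inoculum 1.5 × 10³ CFU/ml (final) in RPMI 1640 (0.2% dextrose, 0.03% glutamine, 0.165 M MOPS, pH 7.0). Twofold dilutions (11 levels) from 20% DMSO-saline, in duplicate. 35°C for 48 h, OD530 read before and after. IC50 fitted from % growth. MIC: no detectable growth. MFC: subculture onto SD agar.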

Candida albicans [8] = assay: Antifungal activity against Fluconazole resistant Candida albicans clinical isolate 1 after 48 hrs by CLSI method; format: functional, organism-based; in short: as §5
Candida albicans [9] = assay: Antifungal activity against Candida albicans ATCC 200955 after 48 hrs by CLSI method; format: functional, organism-based; conditions: ATCC 200955, 48 h; in short: as §5
Candida albicans [10] = assay: Antifungal activity against Candida albicans ATCC 90028 after 48 hrs by CLSI method; format: functional, organism-based; conditions: ATCC 90028, 48 h; in short: as §5
Candida albicans [11] = assay: Antifungal activity against Candida albicans ATCC 60193 at 178.3 uM after 48 hrs by CLSI method; format: functional, organism-based; in short: as §4
Candida albicans [12] = assay: Antifungal activity against Candida albicans ATCC 32354 at 178.3 uM after 48 hrs by CLSI method; format: functional, organism-based; in short: as §4
Candida albicans [13] = assay: Antifungal activity against Candida albicans ATCC 200955 at 178.3 uM after 48 hrs by CLSI method; format: functional, organism-based; in short: as §4
Candida albicans [14] = assay: Antifungal activity against Fluconazole resistant Candida albicans isolate 1 at 178.3 uM after 48 hrs by CLSI method; format: functional, organism-based
In short: (§6)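 Candida in CLSI broth microdilution. Saline colony suspension set to 1.5 × 10³ CFU/ml (final) in MOPS-buffered RPMI 1640, pH 7.0. Test agent given as twofold serial dilutions in 20% DMSO-saline, duplicate wells. 35°C for 48 h. Growth read as OD530 before and after incubation. Percent inhibition scored at the highest test concentration.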

Candida albicans [15] = assay: Antifungal activity against Fluconazole resistant Candida albicans isolate 17 at 178.3 uM after 48 hrs by CLSI method; format: functional, organism-based; in short: as §6
Nakaseomyces glabratus = assay: Antifungal activity against Candida glabrata ATCC 90030 at 178.3 uM after 48 hrs by CLSI method; format: functional, organism-based; in short: as §4
Candida parapsilosis = assay: Antifungal activity against Candida parapsilosis ATCC 22019 at 178.3 uM after 48 hrs by CLSI method; format: functional, organism-based; in short: as §3
Candida tropicalis [16] = assay: Antifungal activity against Candida tropicalis ATCC 750 at 178.3 uM after 48 hrs by CLSI method; format: functional, organism-based; in short: as §3
Candida albicans [17] = assay: Antifungal activity against Candida albicans ATCC 32354 after 48 hrs by CLSI method; format: functional, organism-based; conditions: ATCC 32354, 48 h; in short: as §5
SK-MEL = assay: Cytotoxicity against human SK-MEL cells up to 32 uM by neutral red method; format: cell-based
In short: (§7)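 Neutral red uptake cytotoxicity, top concentration 32 μM.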

KB = assay: Cytotoxicity against human KB cells up to 32 uM by neutral red method; format: cell-based; in short: as §7
BT-549 = assay: Cytotoxicity against human BT549 cells up to 32 uM by neutral red method; format: cell-based; in short: as §7
SK-OV-3 = assay: Cytotoxicity against human SKOV3 cells up to 32 uM by neutral red method; format: cell-based; in short: as §7
Vero = assay: Cytotoxicity against African green monkey Vero cells up to 32 uM by neutral red method; format: cell-based; conditions: chlorocebus sabaeus; in short: as §7
LLC-PK1 = assay: Cytotoxicity against pig LLC-PK1 cells up to 32 uM by neutral red method; format: cell-based, Sus scrofa; in short: as §7
Mus musculus = assay: Toxicity in mouse up to 34 umol/kg/day, ip for 3 days; format: organism-based; conditions: in vivo, 72 h
Candida albicans [18] = assay: Antifungal activity against Candida albicans ATCC 14053 after 48 hrs by CLSI method; format: functional, organism-based; conditions: ATCC 14053, 48 h; in short: as §5
Candida albicans [19] = assay: Antifungal activity against Candida albicans ATCC 60193 after 48 hrs by CLSI method; format: functional, organism-based; conditions: ATCC 60193, 48 h; in short: as §5
Cryptococcus neoformans [20] = assay: Antifungal activity against Cryptococcus neoformans ATCC 90113 at 178.3 uM after 72 hrs by CLSI method; format: functional, organism-based; in short: as §2
Cryptococcus neoformans [21] = assay: Antifungal activity against Cryptococcus neoformans ATCC 66031 at 178.3 uM after 72 hrs by CLSI method; format: functional, organism-based; in short: as §2
Aspergillus fumigatus [22] = assay: Antifungal activity against Aspergillus fumigatus ATCC 204305 at 178.3 uM after 48 hrs by CLSI method; format: functional, organism-based
Aspergillus fumigatus [23] = assay: Antifungal activity against Aspergillus fumigatus ATCC 90906 at 178.3 uM after 48 hrs by CLSI method; format: functional, organism-based
Aspergillus flavus = assay: Antifungal activity against Aspergillus flavus ATCC 204304 at 178.3 uM after 48 hrs by CLSI method; format: functional, organism-based
Aspergillus niger = assay: Antifungal activity against Aspergillus niger ATCC 16404 at 178.3 uM after 48 hrs by CLSI method; format: functional, organism-based
Trichophyton rubrum [24] = assay: Antifungal activity against Trichophyton rubrum ATCC MYA-4438 at 178.3 uM after 5 days by CLSI method; format: functional, organism-based
Aspergillus fumigatus [25] = assay: Antifungal activity against Aspergillus fumigatus ATCC 204305 after 48 h by CLSI method; conditions: ATCC 204305, 48 h

SMILES: CCCCCCCCCCCC#CCCCCC(=O)O [6-OCTADECYNOIC ACID]
- IC50 (Trichophyton rubrum [1]): 2700 nM
- MFC (Trichophyton rubrum [1]): 11.1 µM (≈ 3.11 µg/mL)
- MIC (Trichophyton rubrum [1]): 5.6 µM (≈ 1.57 µg/mL)
- IC50 (Trichophyton rubrum [2]): 1800 nM
- MIC (Trichophyton rubrum [2]): 5.6 µM (≈ 1.57 µg/mL)
- IC50 [3]: 1300 nM
- MFC [3]: 2.8 µM (≈ 0.785 µg/mL)
- MIC [3]: 2.1 µM (≈ 0.589 µg/mL)
- IC50 [4]: 1200 nM
- MFC [4]: 2.8 µM (≈ 0.785 µg/mL)
- MIC [4]: 2.8 µM (≈ 0.785 µg/mL)
- IC50 (Cryptococcus neoformans [5]): 1400 nM
- IC50 (Candida tropicalis [6]): 6300 nM
- MIC (Candida tropicalis [6]): 111 µM (≈ 31.2 µg/mL)
- IC50 (Pichia kudriavzevii): 3400 nM
- MIC (Pichia kudriavzevii): 5.6 µM (≈ 1.57 µg/mL)
- IC50 (Candida albicans [7]): 3600 nM
- MIC (Candida albicans [7]): 16.7 µM (≈ 4.68 µg/mL)
- IC50 (Candida albicans [8]): 4200 nM
- MIC (Candida albicans [8]): 13.9 µM (≈ 3.9 µg/mL)
- IC50 (Candida albicans [9]): 1900 nM
- MIC (Candida albicans [9]): 11.1 µM (≈ 3.11 µg/mL)
- IC50 (Candida albicans [10]): 2000 nM
- MFC (Candida albicans [10]): 11.1 µM (≈ 3.11 µg/mL)
- MIC (Candida albicans [10]): 2.8 µM (≈ 0.785 µg/mL)
- Activity (Candida albicans [11]): inactive
- Activity (Candida albicans [12]): inactive
- Activity (Candida albicans [13]): inactive
- Activity (Candida albicans [14]): inactive
- Activity (Candida albicans [15]): inactive
- Activity (Nakaseomyces glabratus): inactive
- Activity (Candida parapsilosis): inactive
- Activity (Candida tropicalis [16]): inactive
- IC50 (Candida albicans [17]): 4000 nM
- MIC (Candida albicans [17]): 27.9 µM (≈ 7.82 µg/mL)
- Activity (SK-MEL): Non-toxic
- Activity (KB): Non-toxic
- Activity (BT-549): Non-toxic
- Activity (SK-OV-3): Non-toxic
- Activity (Vero): Non-toxic
- Activity (LLC-PK1): Non-toxic
- Activity (Mus musculus): Non-toxic
- IC50 (Candida albicans [18]): 1000 nM
- MFC (Candida albicans [18]): 5.6 µM (≈ 1.57 µg/mL)
- MIC (Candida albicans [18]): 2.8 µM (≈ 0.785 µg/mL)
- IC50 (Candida albicans [19]): 3000 nM
- MIC (Candida albicans [19]): 5.6 µM (≈ 1.57 µg/mL)
- Activity (Cryptococcus neoformans [20]): inactive
- Activity (Cryptococcus neoformans [21]): inactive
- Activity (Aspergillus fumigatus [22]): inactive
- Activity (Aspergillus fumigatus [23]): inactive
- Activity (Aspergillus flavus): inactive
- Activity (Aspergillus niger): inactive
- Activity (Trichophyton rubrum [24]): inactive
- IC50 (Aspergillus fumigatus [25]): 18700 nM
- MIC (Aspergillus fumigatus [25]): 178 µM (≈ 50 µg/mL)

Reference: ChEMBL document CHEMBL1275449, “Potent in vitro antifungal activities of naturally occurring acetylenic acids” (Antimicrob Agents Chemother, 2008)
